≈ marks a conversion by molar mass, not a printed value.

Broadly, the MIC is the least concentration at which growth counts as inhibited.

The test system of one experiment is Streptococcus pneumoniae. The experiment in a line: Antimicrobial activity against Streptococcus pneumoniae RCMB 010010 assessed as inhibition zone at 5 mg/ml after 24 hrs. The class given is functional. The conditions noted are these: RCMB 010010, 24 h, read-out: IZ. In a few lines: (§1)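 Agar diffusion on nutrient agar seeded with 10^6 CFU/mL bacteria. Filter-paper disks were loaded with 100 µL of a 5 mg/mL compound solution in DMF, with a DMF-only control. Incubation was 37 °C for 24 h. Inhibition zone in mm (mean ± SD, triplicate plates) was measured beyond the 6 mm diameter.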
For the compound `CC(=O)c1sc(NC23CC4CC(CC(C4)C2)C3)c(C(=O)Nc2ccc(S(=O)(=O)Nc3onc(C)c3C)cc2)c1N`, the zone of inhibition at 5000 µg/mL came out at 21.6 mm.
Regarding `COc1ccc(-c2c(C#N)c(S)n(-c3ccc(S(=O)(=O)Nc4onc(C)c4C)cc3)c(=O)c2C#N)cc1`, the zone of inhibition at 5000 µg/mL came to 20.6 mm.

A further experiment deals with Streptococcus pneumoniae. Briefly: Antimicrobial activity against Streptococcus pneumoniae RCMB 010010 assessed as absence of turbidity after 24 hrs. In kind it is functional. Particulars: RCMB 010010, 24 h. In a few lines: (§2)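 Broth microdilution in Müller–Hinton broth. DMF stocks at 1000 µg/mL were diluted in broth to give twofold serial dilutions over 500–0.007 µg/mL. Bacterial inoculum was about 10^6 CFU/mL in 96-well plates, sealed and incubated at 37 °C for 24 h in a humid chamber. MIC was taken as the lowest concentration with no visible turbidity. DMF and uninoculated-medium controls were included. Only compounds giving zones >10 mm were tested.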
`CC(=O)c1sc(NC23CC4CC(CC(C4)C2)C3)c(C(=O)Nc2ccc(S(=O)(=O)Nc3onc(C)c3C)cc2)c1N`: the MIC amounted to 0.98 µg/mL (≈ 1.68 µM).
On the same count and under the same terms, next, `COc1ccc(-c2c(C#N)c(S)n(-c3ccc(S(=O)(=O)Nc4onc(C)c4C)cc3)c(=O)c2C#N)cc1`: 0.98 µg/mL (≈ 1.84 µM).

The next experiment has as its system Bacillus subtilis. The experiment in a line: Antimicrobial activity against Bacillis subtilis RCMB 010067 assessed as inhibition zone at 5 mg/ml after 24 hrs. In kind it is functional. Particulars: RCMB 010067, 24 h, read-out: IZ. In a few lines: as §1
Regarding `CC(=O)c1sc(NC23CC4CC(CC(C4)C2)C3)c(C(=O)Nc2ccc(S(=O)(=O)Nc3onc(C)c3C)cc2)c1N`, the zone of inhibition at 5000 µg/mL is 22.9 mm.
In the case of `COc1ccc(-c2c(C#N)c(S)n(-c3ccc(S(=O)(=O)Nc4onc(C)c4C)cc3)c(=O)c2C#N)cc1`, the zone of inhibition at 5000 µg/mL was determined as 22.4 mm.

The next experiment concerns Bacillus subtilis. Briefly: Antimicrobial activity against Bacillis subtilis RCMB 010067 assessed as absence of turbidity after 24 hrs. The class given is functional. Particulars: RCMB 010067, 24 h. The method in brief:
as §2
Consider `CC(=O)c1sc(NC23CC4CC(CC(C4)C2)C3)c(C(=O)Nc2ccc(S(=O)(=O)Nc3onc(C)c3C)cc2)c1N`, for which the minimal inhibitory concentration (MIC) was found to be 0.24 µg/mL (≈ 0.411 µM).
As for `COc1ccc(-c2c(C#N)c(S)n(-c3ccc(S(=O)(=O)Nc4onc(C)c4C)cc3)c(=O)c2C#N)cc1`, the MIC is 0.98 µg/mL (≈ 1.84 µM).

The next experiment has as its system Staphylococcus epidermidis. The experiment in a line: Antimicrobial activity against Staphylococcus epidermidis RCMB 010024 assessed as inhibition zone at 5 mg/ml after 24 hrs. The class given is functional. The conditions noted are these: RCMB 010024, 24 h, read-out: IZ. The method in brief:
as §1
Regarding `CC(=O)c1sc(NC23CC4CC(CC(C4)C2)C3)c(C(=O)Nc2ccc(S(=O)(=O)Nc3onc(C)c3C)cc2)c1N`, the zone of inhibition at 5000 µg/mL was 20.9 mm.
Regarding `COc1ccc(-c2c(C#N)c(S)n(-c3ccc(S(=O)(=O)Nc4onc(C)c4C)cc3)c(=O)c2C#N)cc1`, the zone of inhibition at 5000 µg/mL was found to be 19.9 mm.

The test system of another experiment is Staphylococcus epidermidis. Briefly: Antimicrobial activity against Staphylococcus epidermidis RCMB 010024 assessed as absence of turbidity after 24 hrs. Particulars: RCMB 010024, 24 h. In kind it is functional. In a few lines:
as §2
`CC(=O)c1sc(NC23CC4CC(CC(C4)C2)C3)c(C(=O)Nc2ccc(S(=O)(=O)Nc3onc(C)c3C)cc2)c1N`: the minimum inhibitory concentration (MIC) worked out at 0.98 µg/mL (≈ 1.68 µM).
Still for that read-out and setting: under `COc1ccc(-c2c(C#N)c(S)n(-c3ccc(S(=O)(=O)Nc4onc(C)c4C)cc3)c(=O)c2C#N)cc1` stands 1.95 µg/mL (≈ 3.65 µM).

The next experiment concerns Escherichia coli. The experiment in a line: Antimicrobial activity against Escherichia coli RCMB 010052 assessed as inhibition zone at 5 mg/ml after 24 hrs. The class given is functional. Particulars: RCMB 010052, 24 h, read-out: IZ. In a few lines:
as §1
Turning to `CC(=O)c1sc(NC23CC4CC(CC(C4)C2)C3)c(C(=O)Nc2ccc(S(=O)(=O)Nc3onc(C)c3C)cc2)c1N`, the zone of inhibition at 5000 µg/mL was determined as 29.9 mm.
Regarding `COc1ccc(-c2c(C#N)c(S)n(-c3ccc(S(=O)(=O)Nc4onc(C)c4C)cc3)c(=O)c2C#N)cc1`, the zone of inhibition at 5000 µg/mL is 20.6 mm.

A further experiment concerns Escherichia coli. The experiment in a line: Antimicrobial activity against Escherichia coli RCMB 010052 assessed as absence of turbidity after 24 hrs. The class given is functional. Particulars: RCMB 010052, 24 h. The method in brief:
as §2
As for `CC(=O)c1sc(NC23CC4CC(CC(C4)C2)C3)c(C(=O)Nc2ccc(S(=O)(=O)Nc3onc(C)c3C)cc2)c1N`, the MIC came out at 0.007 µg/mL (≈ 0.012 µM).
The same measure, in the same setting: next, `COc1ccc(-c2c(C#N)c(S)n(-c3ccc(S(=O)(=O)Nc4onc(C)c4C)cc3)c(=O)c2C#N)cc1`: 0.98 µg/mL (≈ 1.84 µM).

The next experiment relates to Proteus vulgaris. The experiment in a line: Antimicrobial activity against Proteus vulgaris RCMB 010085 assessed as inhibition zone at 5 mg/ml after 24 hrs. In kind it is functional. The conditions noted are these: RCMB 010085, 24 h, read-out: IZ. The method in brief: as §1
For `CC(=O)c1sc(NC23CC4CC(CC(C4)C2)C3)c(C(=O)Nc2ccc(S(=O)(=O)Nc3onc(C)c3C)cc2)c1N`, the zone of inhibition at 5000 µg/mL came to 17.4 mm.
The same measure, in the same setting: next, `COc1ccc(-c2c(C#N)c(S)n(-c3ccc(S(=O)(=O)Nc4onc(C)c4C)cc3)c(=O)c2C#N)cc1`: 18.6 mm.

The next experiment deals with Proteus vulgaris. The experiment in a line: Antimicrobial activity against Proteus vulgaris RCMB 010085 assessed as absence of turbidity after 24 hrs. The class given is functional. The conditions noted are these: RCMB 010085, 24 h. In a few lines: as §2
As to `CC(=O)c1sc(NC23CC4CC(CC(C4)C2)C3)c(C(=O)Nc2ccc(S(=O)(=O)Nc3onc(C)c3C)cc2)c1N`, the MIC was 15.6 µg/mL (≈ 26.7 µM).
As to `COc1ccc(-c2c(C#N)c(S)n(-c3ccc(S(=O)(=O)Nc4onc(C)c4C)cc3)c(=O)c2C#N)cc1`, the MIC was found to be 3.9 µg/mL (≈ 7.31 µM).

The subject of a further experiment is Klebsiella pneumoniae. Briefly: Antimicrobial activity against Klebsiella pneumoniae RCMB 010093 assessed as inhibition zone at 5 mg/ml after 24 hrs. The class given is functional. Particulars: RCMB 010093, 24 h, read-out: IZ. In a few lines: as §1
Regarding `CC(=O)c1sc(NC23CC4CC(CC(C4)C2)C3)c(C(=O)Nc2ccc(S(=O)(=O)Nc3onc(C)c3C)cc2)c1N`, the zone of inhibition at 5000 µg/mL stood at 20.3 mm.
Turning to `COc1ccc(-c2c(C#N)c(S)n(-c3ccc(S(=O)(=O)Nc4onc(C)c4C)cc3)c(=O)c2C#N)cc1`, the zone of inhibition at 5000 µg/mL is 21.4 mm.

In another experiment the test system is Klebsiella pneumoniae. The experiment in a line: Antimicrobial activity against Klebsiella pneumoniae RCMB 010093 assessed as absence of turbidity after 24 hrs. In kind it is functional. The conditions noted are these: RCMB 010093, 24 h. The method in brief:
as §2
For `CC(=O)c1sc(NC23CC4CC(CC(C4)C2)C3)c(C(=O)Nc2ccc(S(=O)(=O)Nc3onc(C)c3C)cc2)c1N`, the MIC was 0.98 µg/mL (≈ 1.68 µM).
Still for that read-out and setting: next, `COc1ccc(-c2c(C#N)c(S)n(-c3ccc(S(=O)(=O)Nc4onc(C)c4C)cc3)c(=O)c2C#N)cc1`: 0.98 µg/mL (≈ 1.84 µM).

The test system of another experiment is Aspergillus fumigatus. The experiment in a line: Antifungal activity against Aspergillus fumigatus RCMB 02568 assessed as inhibition zone at 5 mg/ml after 48 hrs. The conditions noted are these: RCMB 02568, 48 h, read-out: IZ. In kind it is functional. In a few lines: (§3)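 Disk diffusion on nutrient agar seeded with 10^4 CFU/mL fungus. Sterile filter-paper disks carried 100 µL of a 5 mg/mL DMF solution, and DMF alone served as control. Plates were incubated at 25 °C for 48 h. Mean inhibition zone in mm ± SD was read beyond the 6 mm diameter, in triplicate.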
Consider `CC(=O)c1sc(NC23CC4CC(CC(C4)C2)C3)c(C(=O)Nc2ccc(S(=O)(=O)Nc3onc(C)c3C)cc2)c1N`, for which the zone of inhibition at 5000 µg/mL came out at 25.3 mm.
Regarding `COc1ccc(-c2c(C#N)c(S)n(-c3ccc(S(=O)(=O)Nc4onc(C)c4C)cc3)c(=O)c2C#N)cc1`, the zone of inhibition at 5000 µg/mL came out at 20.4 mm.

For the next experiment, the system named is Aspergillus fumigatus. The experiment in a line: Antifungal activity against Aspergillus fumigatus RCMB 02568 assessed as absence of turbidity after 48 hrs. In kind it is functional. Particulars: RCMB 02568, 48 h. The method in brief:
(§4)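 Broth microdilution in Sabouraud liquid medium. DMF stocks at 1000 µg/mL were diluted in broth to give twofold serial dilutions over 500–0.007 µg/mL. Fungal inoculum was about 10^4 CFU/mL in 96-well plates, sealed and incubated at 25 °C for 48 h in a humid chamber. MIC was taken as the lowest concentration with no visible turbidity. DMF and uninoculated-medium controls were included.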
Take `CC(=O)c1sc(NC23CC4CC(CC(C4)C2)C3)c(C(=O)Nc2ccc(S(=O)(=O)Nc3onc(C)c3C)cc2)c1N`: the MIC came to 0.06 µg/mL (≈ 0.103 µM).
For `COc1ccc(-c2c(C#N)c(S)n(-c3ccc(S(=O)(=O)Nc4onc(C)c4C)cc3)c(=O)c2C#N)cc1`, the MIC came out at 0.98 µg/mL (≈ 1.84 µM).

The next experiment concerns Syncephalastrum racemosum. Briefly: Antifungal activity against Syncephalastrum racemosum RCMB 05922 assessed as inhibition zone at 5 mg/ml after 48 hrs. In kind it is functional. Particulars: RCMB 05922, 48 h, read-out: IZ.
`CC(=O)c1sc(NC23CC4CC(CC(C4)C2)C3)c(C(=O)Nc2ccc(S(=O)(=O)Nc3onc(C)c3C)cc2)c1N`: the zone of inhibition at 5000 µg/mL stood at 26.9 mm.
On to `COc1ccc(-c2c(C#N)c(S)n(-c3ccc(S(=O)(=O)Nc4onc(C)c4C)cc3)c(=O)c2C#N)cc1`, for which the zone of inhibition at 5000 µg/mL was 16.3 mm.

The next experiment concerns Syncephalastrum racemosum. The experiment in a line: Antifungal activity against Syncephalastrum racemosum RCMB 05922 assessed as absence of turbidity after 48 hrs. The class given is functional. Particulars: RCMB 05922, 48 h.
Turning to `CC(=O)c1sc(NC23CC4CC(CC(C4)C2)C3)c(C(=O)Nc2ccc(S(=O)(=O)Nc3onc(C)c3C)cc2)c1N`, the MIC amounted to 0.007 µg/mL (≈ 0.012 µM).
On the same count and under the same terms, under `COc1ccc(-c2c(C#N)c(S)n(-c3ccc(S(=O)(=O)Nc4onc(C)c4C)cc3)c(=O)c2C#N)cc1` stands 31.2 µg/mL (≈ 58.6 µM).

The subject of another experiment is Geotrichum candidum. The experiment in a line: Antifungal activity against Geotrichum candidum RCMB 05097 assessed as inhibition zone at 5 mg/ml after 48 hrs. The conditions noted are these: RCMB 05097, 48 h, read-out: IZ. In kind it is functional. The method in brief: as §3
For `CC(=O)c1sc(NC23CC4CC(CC(C4)C2)C3)c(C(=O)Nc2ccc(S(=O)(=O)Nc3onc(C)c3C)cc2)c1N`, the zone of inhibition at 5000 µg/mL was 24.6 mm.
`COc1ccc(-c2c(C#N)c(S)n(-c3ccc(S(=O)(=O)Nc4onc(C)c4C)cc3)c(=O)c2C#N)cc1`: the zone of inhibition at 5000 µg/mL was 22.4 mm.

The subject of the next experiment is Geotrichum candidum. The experiment in a line: Antifungal activity against Geotrichum candidum RCMB 05097 assessed as absence of turbidity after 48 hrs. The class given is functional. Particulars: RCMB 05097, 48 h. The method in brief:
as §4
With `CC(=O)c1sc(NC23CC4CC(CC(C4)C2)C3)c(C(=O)Nc2ccc(S(=O)(=O)Nc3onc(C)c3C)cc2)c1N`, the MIC was found to be 0.12 µg/mL (≈ 0.206 µM).
In the case of `COc1ccc(-c2c(C#N)c(S)n(-c3ccc(S(=O)(=O)Nc4onc(C)c4C)cc3)c(=O)c2C#N)cc1`, the MIC was found to be 0.49 µg/mL (≈ 0.918 µM).

Source of the values: ChEMBL document CHEMBL3351454, “Design, synthesis, antimicrobial evaluation and molecular docking studies of some new thiophene, pyrazole and pyridone derivatives bearing sulfisoxazole moiety” (2014).
